Assay results from ChEMBL document CHEMBL3745660, “Hit-to-lead optimization of phenylsulfonyl hydrazides for a potent suppressor of PGE2 production: Synthesis, biological activity, and molecular docking study” (Bioorg Med Chem Lett, 2016).

Tests used:
[1] = tested on: RAW264.7; test: Cytotoxicity against mouse RAW264.7 cells assessed as cell viability at 1 to 10 uM after 24 hrs in presence of LPS by MTT assay; type: cell-based; conditions: raw264.7, 24 h
Procedure, shortened: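 RAW 264.7 macrophages treated with compounds at 1 or 10 µM in the presence of LPS for 24 h; viability read by MTT assay. Experiments run at least twice.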

[2] = tested on: RAW264.7; test: Suppression of PGE2 production in LPS-induced mouse RAW264.7 cells after 24 hrs by enzyme immunoassay; type: functional, cell-based; conditions: RAW264.7, 24 h
Procedure, shortened: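 RAW 264.7 cells stimulated with LPS and treated with compound for 24 h, first screened at 1 or 10 µM. Compounds giving >50% suppression went on to IC50 determination. PGE2 in medium measured by EIA. NS398 at 3 µM served as positive control. Runs done at least twice.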

[3] = target: T1, Prostaglandin E synthase (Homo sapiens) (UniProt O14684); test: Inhibition of PGES-1 in human A549 cell microsomes using PGH2 as substrate assessed as remaining enzyme activity of interleukin-1beta-stimulated PGE2 production at 10 uM incubated for 15 mins post interleukin-1beta challenge for 72 hrs by RP-HPLC analysis
T1 sequence (whole entry): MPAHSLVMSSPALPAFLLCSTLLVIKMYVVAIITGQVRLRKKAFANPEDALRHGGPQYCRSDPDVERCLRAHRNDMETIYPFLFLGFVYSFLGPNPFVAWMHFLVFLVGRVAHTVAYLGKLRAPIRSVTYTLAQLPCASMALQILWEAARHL
Procedure, shortened: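 Microsomes from A549 cells stimulated with 2 ng/mL IL-1β for 72 h (pellet after 10,000 × g then 174,000 × g spins), diluted in 0.1 M potassium phosphate pH 7.4 with 2.5 mM glutathione. Compound at 10 µM preincubated 15 min at 4 °C, then 20 µM PGH2 added for 1 min at 4 °C. Stopped with FeCl2/citric acid containing 11β-PGE2 internal standard. PGE2 isolated by solid-phase extraction and quantified by RP-HPLC. Activity given as % of uninhibited control, mean ± S.E.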

[4] = target: T1, Prostaglandin E synthase (Homo sapiens); test: Potency index, ratio of IC50 for MK-886 to IC50 for test compound for inhibition of PGES-1 in human A549 cell microsomes; type: cell-based
[5] = tested on: RAW264.7; test: Potency index, ratio of IC50 for NS398 to IC50 for test compound for suppression of PGE2 production in LPS-induced mouse RAW264.7 cells; type: functional
[6] = tested on: RAW264.7; test: Suppression of NO production in LPS-induced mouse RAW264.7 cells by Griess assay; type: functional, cell-based
Procedure, shortened: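 LPS (10 ng/mL)-stimulated RAW 264.7 cells co-incubated with compound at 0.1–10 nM. Nitrite in supernatant read with Griess reagent. Means ± SD of three samples; ANOVA with Dunnett's test.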

[7] = target: T2, Prostaglandin E synthase (Homo sapiens, UniProt O14684); test: Inhibition of PGES-1 in human A549 cell microsomes using PGH2 as substrate assessed as suppression of interleukin-1beta-stimulated PGE2 production incubated for 15 mins post interleukin-1beta challenge for 72 hrs by RP-HPLC analysis
T2 sequence (O14684 whole entry): T1 sequence (whole entry)
Procedure, shortened: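 Enzyme source was A549 microsomes after 72 h IL-1β (2 ng/mL) stimulation, in 0.1 M potassium phosphate pH 7.4 with 2.5 mM GSH. Compounds preincubated 15 min at 4 °C over a concentration range, then 20 µM PGH2 added for 1 min at 4 °C. Reaction stopped, PGE2 recovered by solid-phase extraction and measured by RP-HPLC against 11β-PGE2.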

IC50 [2] | Activity [3] | Ratio IC50 [4] | IC50 [6] | IC50 [7] | SMILES | Cytotoxic concentration [1] | Ratio IC50 [5]
177 nM |  |  |  |  | Cc1cc(C)c(S(=O)(=O)N(Nc2ccccc2)C(=O)Oc2ccc(Oc3ccccc3)cc2)c(C)c1 | > 1 µM | 
4.5 nM | 18.5% | 30 | 6.9 nM | 70 nM | COc1ccc(S(=O)(=O)N(Nc2ccccc2)C(=O)Oc2ccc3c(c2)CCC3)cc1 | > 10 µM | 1.5
32.6 nM | 81.2% |  |  | > 10000 nM | Cc1ccc(S(=O)(=O)N(Nc2ccccc2)C(=O)Oc2ccc(OCc3ccccc3)cc2)cc1 | >= 10 uM | 
81.5 nM |  |  |  |  | Cc1cc(C)c(S(=O)(=O)N(Nc2ccccc2)C(=O)Oc2ccc(OCc3ccccc3)cc2)c(C)c1 | > 1 µM | 
4430 nM |  |  |  |  | COc1ccc(S(=O)(=O)N(Nc2ccccc2)C(=O)Oc2ccccc2)cc1 | > 10 µM | 
 | 16.3% |  |  |  | CC(C)c1ccc2c(c1)c(SC(C)(C)C)c(CC(C)(C)C(=O)O)n2Cc1ccc(Cl)cc1 |  | 
165 nM |  |  |  |  | COc1ccc(S(=O)(=O)N(Nc2ccccc2)C(=O)Oc2ccccc2OC)cc1 | > 10 µM | 
17.1 nM | 37.1% |  |  | 6600 nM | COc1ccc(S(=O)(=O)N(Nc2ccccc2)C(=O)Oc2ccc(Oc3ccccc3)cc2)cc1 | > 10 µM | 
584 nM |  |  |  |  | COc1ccc(OC(=O)N(Nc2ccccc2)S(=O)(=O)c2ccccc2)cc1 | > 10 µM | 
28.5 nM | 63.6% |  |  | > 10000 nM | CCc1ccc(OC(=O)N(Nc2ccccc2)S(=O)(=O)c2ccc(OC)cc2)cc1 | > 10 µM | 
1020 nM |  |  |  |  | Cc1ccc(OC(=O)N(Nc2ccccc2)S(=O)(=O)c2ccccc2)cc1 | > 10 µM | 
34.1 nM | 55.7% |  |  | > 10000 nM | COc1ccccc1OC(=O)N(Nc1ccccc1)S(=O)(=O)c1ccc(C)cc1 | > 10 µM | 
490 nM |  |  |  |  | COc1ccc(OC(=O)N(Nc2ccccc2)S(=O)(=O)c2ccc(OC)cc2)cc1 | > 10 µM | 
 | 63.6% |  |  | > 10000 nM | O=C(Oc1ccccc1)N(Nc1ccccc1)S(=O)(=O)c1ccccc1 |  | 
134 nM |  |  |  |  | CCCc1ccc(S(=O)(=O)N(Nc2ccccc2)C(=O)Oc2ccc(Oc3ccccc3)cc2)cc1 | > 1 µM | 
20.5 nM | 62.5% |  |  | > 10000 nM | CCOc1ccc(OC(=O)N(Nc2ccccc2)S(=O)(=O)c2ccc(OC)cc2)cc1 | > 10 µM | 
56.9 nM | 79.9% |  |  | > 10000 nM | CC(C)(C)c1ccc(S(=O)(=O)N(Nc2ccccc2)C(=O)Oc2ccc(OCc3ccccc3)cc2)cc1 | > 1 µM | 
5720 nM |  |  |  |  | Cc1ccc(S(=O)(=O)N(Nc2ccccc2)C(=O)Oc2ccccc2)cc1 | > 10 µM | 
50 nM | 62.6% |  |  | > 10000 nM | COc1ccc(S(=O)(=O)N(Nc2ccccc2)C(=O)Oc2ccc(OCc3ccccc3)cc2)cc1 | >= 10 uM | 
1010 nM | 41.3% |  |  | 6100 nM | Cc1ccc(OC(=O)N(Nc2ccccc2)S(=O)(=O)c2ccc(C)cc2)cc1 | > 10 µM | 

SMILES | IC50 [2] | Activity [3] | Ratio IC50 [4] | IC50 [6] | IC50 [7] | Cytotoxic concentration [1] | Ratio IC50 [5]
O=C(Oc1ccc(Oc2ccccc2)cc1)N(Nc1ccccc1)S(=O)(=O)c1ccc(-c2ccccc2)cc1 | 161 nM |  |  |  |  | > 1 µM | 
O=C(Oc1ccc(OCc2ccccc2)cc1)N(Nc1ccccc1)S(=O)(=O)c1ccc(-c2ccccc2)cc1 | 93 nM |  |  |  |  | > 1 µM | 
